Assay results: ChEMBL document CHEMBL1125929, “Octoclothepin enantiomers. A reinvestigation of their biochemical and pharmacological activity in relation to a new receptor-interaction model for dopamine D-2 receptor antagonists” (J Med Chem, 1991)

Key:
Format in all cases: functional
Details in all cases: sc
[1] = test system: Mus musculus; test: Dose to antagonise, when given subcutaneously to mice (in vivo) using methyl phenidate antagonism test
How it was run: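 Male NMRI mice (18–25 g) got test compound sc 2 h before methyl phenidate (222 μmol/kg sc). Mice were placed in pairs on corrugated cardboard in gnawing cages. Gnawing was judged 1 h later by inspecting the cardboard. Six to nine pairs per dose.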

[2] = test system: Rattus norvegicus; test: Dose to antagonise, when given subcutaneously to 6-OH-DA-lesioned rats, using SK & F 38393 antagonism test.(in vivo)
How it was run: (§1)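 Unilateral 6-OHDA-lesioned rats, tested 2–9 months after lesioning once stable contralateral circling was seen. Agonist was pergolide (0.05 μmol/kg sc) or SK&F 38393 (4.3 μmol/kg sc), given 2 h after the test compound. Inhibition was calculated as percent of each rat's own control circling response. Four to eight rats per dose.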

[3] = test system: Rattus norvegicus; test: Dose to antagonise, when given subcutaneously to 6-OH-DA-lesioned rats, using pergolide antagonism test.(in vivo); how it was run: as §1
[4] = test system: Rattus norvegicus; test: Dose to antagonise, when given subcutaneously to rats (in vivo) using catalepsy test, maximum effect 1-6h.
How it was run: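 Male Wistar rats (170–270 g) were scored hourly 1–6 h after dosing on a vertical wire grid. Catalepsy counted as present after at least 15-s immobility. The maximum effect over 1–6 h was taken. Eight to twelve animals per dose.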

[5] = test system: Rattus norvegicus; test: Dose to antagonise, when given subcutaneously to rats (in vivo) using flexor reflex St 587 antagonism test.
[6] = test system: Rattus norvegicus; test: Dose to antagonise, when given subcutaneously to rats (in vivo) using inhibition of locomotor motility test
How it was run: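 Locomotor activity of male Wistar rats was measured in photocell cages 2 h after test compound or saline. Four to eight animals per dose.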

[7] = test system: Rattus norvegicus; test: Dose to antagonise, when given subcutaneously to rats (in vivo) using quipazine antagonism test.
How it was run: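 Rats got test compound 2 h before quipazine (15 μmol/kg sc). Each rat was observed singly in a perspex box, and head twitches were counted 30–40 min after quipazine. Inhibition was expressed as percent of a parallel control group. Four to eight rats per dose.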

| SMILES | ED50 [1] | ED50 [2] | ED50 [3] | ED50 [4] | ED50 [5] | ED50 [6] | ED50 [7] |
| --- | --- | --- | --- | --- | --- | --- | --- |
| CN1CCN([C@@H]2Cc3ccccc3Sc3ccc(Cl)cc32)CC1 | 3.8 µmol/kg | 1.9 µmol/kg | 0.31 µmol/kg | 24 µmol/kg | 0.095 µmol/kg | 0.46 µmol/kg | 0.012 µmol/kg |
| CN1CCN([C@H]2Cc3ccccc3Sc3ccc(Cl)cc32)CC1 | 0.2 µmol/kg | 0.85 µmol/kg | 0.017 µmol/kg | 0.65 µmol/kg | 0.26 µmol/kg | 0.12 µmol/kg | 0.02 µmol/kg |
| CN1CCN(C2Cc3ccccc3Sc3ccc(Cl)cc32)CC1 (stereo unspecified) [CLOROTEPINE] | 0.19 µmol/kg | 0.25 µmol/kg | 0.033 µmol/kg | 1.3 µmol/kg | 0.064 µmol/kg | 0.18 µmol/kg | 0.019 µmol/kg |
